According to article PMC4415995 (Advances in Therapy, 2015):
Like-named read-outs stand apart in the source and are kept apart here. Marks after values point to notes of the source that are not given here.

Legend:
[1] = test system: Japanese patients with T2DM; test: Urinary glucose excretion; type: in vivo, human
Outline: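 Dosing was once daily, 0.5–5 mg or placebo, before a standardized ~600 kcal breakfast. Read-outs were 24-h cumulative UGE, total UGE and per-interval UGE rate, plus change from Day −1. LS mean difference vs placebo with 95% CI.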

[2] = test system: Japanese patients with T2DM; test: Serum insulin concentrations, 7-day once-daily dosing; type: in vivo, human
[3] = test system: Japanese patients with T2DM; test: Urine volume, water intake and body weight, 7-day once-daily dosing; type: in vivo, human
[4] = test system: Japanese patients with T2DM; test: Sigmoid E max model regression of change in UGE on plasma luseogliflozin AUC; type: in vivo, human
SGLT2 = conditions: read-out: 50% inhibitory concentration (IC50); cited from earlier work
SGLT1 = conditions: SGLT2 vs SGLT1; cited from earlier work
healthy Japanese males = conditions: healthy subjects on luseogliflozin; cited from earlier work
[5] = test system: Japanese patients with T2DM; conditions: cited from earlier work

CCOc1ccc(Cc2cc([C@@H]3S[C@H](CO)[C@@H](O)[C@H](O)[C@H]3O)c(OC)cc2C)cc1 [Luseogliflozin, (1S)-1,5-anhydro-1-[5-(4-ethoxybenzyl)-2-methoxy-4-methylphenyl]-1-thio-D-glucitol]
UGE0–24h ([1]; 0.5 mg OD, Day 1): 81.5 ± 33.2 g | UGE0–24h LS mean difference vs placebo (95% CI) ([1]; 0.5 mg OD, Day 1): 46.4 (32.9, 60.0)* g | Least-squares mean difference in 24-h UGE vs placebo ([1]; 0.5 mg OD, Day 7): 49.2 g/day | UGE0–24h ([1]; 0.5 mg OD, Day 7): 81.7 ± 30.1 g | UGE0–24h LS mean difference vs placebo (95% CI) ([1]; 0.5 mg OD, Day 7): 49.2 (27.9, 70.5)* g | UGE0–24h LS mean difference vs placebo (95% CI) ([1]; 0.5 mg OD, Day 7, listed as luseogliflozin): 49.2 g | UGE0–24h ([1]; 1 mg OD, Day 1): 75.1 ± 23.3 g | UGE0–24h LS mean difference vs placebo (95% CI) ([1]; 1 mg OD, Day 1): 58.9 (45.7, 72.1)* g | Least-squares mean difference in 24-h UGE vs placebo ([1]; 1 mg OD, Day 7): 66.5 g/day | UGE0–24h ([1]; 1 mg OD, Day 7): 85.3 ± 18.8 g | UGE0–24h LS mean difference vs placebo (95% CI) ([1]; 1 mg OD, Day 7): 66.5 (45.8, 87.1)* g | UGE0–24h LS mean difference vs placebo (95% CI) ([1]; 1 mg OD, Day 7, listed as luseogliflozin): 66.5 g | UGE0–24h ([1]; 2.5 mg OD, Day 1): 139 ± 31.1 g | UGE0–24h LS mean difference vs placebo (95% CI) ([1]; 2.5 mg OD, Day 1): 91.7 (78.1, 105)* g | Least-squares mean difference in 24-h UGE vs placebo ([1]; 2.5 mg OD, Day 7): 89.4 g/day | UGE0–24h ([1]; 2.5 mg OD, Day 7): 131 ± 29.9 g | UGE0–24h LS mean difference vs placebo (95% CI) ([1]; 2.5 mg OD, Day 7): 89.4 (68.2, 111)* g | UGE0–24h LS mean difference vs placebo (95% CI) ([1]; 2.5 mg OD, Day 7, listed as luseogliflozin): 89.4 g | energy loss equivalent to the increase in UGE ([1]; 5 mg OD): approximately 400 kcal | increase in UGE ([1]; 5 mg OD): about 100 g glucose/day | UGE0–24h ([1]; 5 mg OD, Day 1): 116 ± 29.0 g | UGE0–24h LS mean difference vs placebo (95% CI) ([1]; 5 mg OD, Day 1): 101 (87.6, 114)* g | Least-squares mean difference in 24-h UGE vs placebo ([1]; 5 mg OD, Day 7): 101 g/day | UGE0–24h ([1]; 5 mg OD, Day 7): 120 ± 33.1 g | UGE0–24h LS mean difference vs placebo (95% CI) ([1]; 5 mg OD, Day 7): 101 (80.7, 122)* g | UGE0–24h LS mean difference vs placebo (95% CI) ([1]; 5 mg OD, Day 7, listed as luseogliflozin): 101 g | time for UGE to return toward the baseline value after treatment discontinuation ([1]; each dose group): 1 to 3 days | Serum insulin AUC0–4h (after breakfast) ([2]; 0.5 mg OD, Day 1): 95.0 ± 33.9 μIU h/mL | Serum insulin AUC0–4h (after breakfast) LS mean difference vs placebo (95% CI) ([2]; 0.5 mg OD, Day 1): −13.8 (−43.1, 15.6) μIU h/mL | Serum insulin AUC0–4h (after breakfast) ([2]; 0.5 mg OD, Day 7): 81.4 ± 39.4 μIU h/mL | Serum insulin AUC0–4h (after breakfast) LS mean difference vs placebo (95% CI) ([2]; 0.5 mg OD, Day 7): −32.3 (−62.8, −1.82)* μIU h/mL | Serum insulin AUC0–4h (after breakfast) ([2]; 1 mg OD, Day 1): 161 ± 67.9 μIU h/mL | Serum insulin AUC0–4h (after breakfast) LS mean difference vs placebo (95% CI) ([2]; 1 mg OD, Day 1): −12.1 (−39.4, 15.3) μIU h/mL | Serum insulin AUC0–4h (after breakfast) ([2]; 1 mg OD, Day 7): 125 ± 43.4 μIU h/mL | Serum insulin AUC0–4h (after breakfast) LS mean difference vs placebo (95% CI) ([2]; 1 mg OD, Day 7): −36.1 (−64.5, −7.72)* μIU h/mL | Serum insulin AUC0–4h (after breakfast) ([2]; 2.5 mg OD, Day 1): 101 ± 56.1 μIU h/mL | Serum insulin AUC0–4h (after breakfast) LS mean difference vs placebo (95% CI) ([2]; 2.5 mg OD, Day 1): −32.7 (−60.4, −4.93)* μIU h/mL | Serum insulin AUC0–4h (after breakfast) ([2]; 2.5 mg OD, Day 7): 75.1 ± 29.4 μIU h/mL | Serum insulin AUC0–4h (after breakfast) LS mean difference vs placebo (95% CI) ([2]; 2.5 mg OD, Day 7): −56.7 (−85.4, −27.9)* μIU h/mL | Serum insulin AUC0–4h (after breakfast) ([2]; 5 mg OD, Day 1): 190 ± 118 μIU h/mL | Serum insulin AUC0–4h (after breakfast) LS mean difference vs placebo (95% CI) ([2]; 5 mg OD, Day 1): −17.0 (−44.8, 10.8) μIU h/mL | Serum insulin AUC0–4h (after breakfast) ([2]; 5 mg OD, Day 7): 157 ± 82.5 μIU h/mL | Serum insulin AUC0–4h (after breakfast) LS mean difference vs placebo (95% CI) ([2]; 5 mg OD, Day 7): −28.6 (−57.5, 0.198) μIU h/mL | Body weight (24 h after dose) ([3]; 0.5 mg OD, Day 1): 67.49 ± 14.32 kg | Body weight (24 h after dose) LS mean difference vs placebo (95% CI) ([3]; 0.5 mg OD, Day 1): −0.19 (−0.58, 0.20) kg | Urine volume ([3]; 0.5 mg OD, Day 1): 3148.1 ± 718.5 mL/day | Urine volume LS mean difference vs placebo (95% CI) ([3]; 0.5 mg OD, Day 1): 456.1 (−212.4, 1124.7) mL/day | Water intake ([3]; 0.5 mg OD, Day 1): 2694.4 ± 936.4 mL/day | Water intake LS mean difference vs placebo (95% CI) ([3]; 0.5 mg OD, Day 1): 131.8 (−455.8, 719.3) mL/day | Body weight (24 h after dose) ([3]; 0.5 mg OD, Day 7): 66.76 ± 14.29 kg | Body weight (24 h after dose) LS mean difference vs placebo (95% CI) ([3]; 0.5 mg OD, Day 7): −0.45 (−1.14, 0.24) kg | Urine volume ([3]; 0.5 mg OD, Day 7): 3053.3 ± 1067.7 mL/day | Urine volume LS mean difference vs placebo (95% CI) ([3]; 0.5 mg OD, Day 7): 303.5 (−208.4, 815.3) mL/day | Water intake ([3]; 0.5 mg OD, Day 7): 2686.4 ± 929.1 mL/day | Water intake LS mean difference vs placebo (95% CI) ([3]; 0.5 mg OD, Day 7): 175.8 (−407.1, 758.7) mL/day | Body weight (24 h after dose) ([3]; 1 mg OD, Day 1): 71.71 ± 18.26 kg | Body weight (24 h after dose) LS mean difference vs placebo (95% CI) ([3]; 1 mg OD, Day 1): −0.31 (−0.68, 0.07) kg | Urine volume ([3]; 1 mg OD, Day 1): 3284.5 ± 653.4 mL/day | Urine volume LS mean difference vs placebo (95% CI) ([3]; 1 mg OD, Day 1): 723.8 (76.7, 1370.9)* mL/day | Water intake ([3]; 1 mg OD, Day 1): 3023.8 ± 883.4 mL/day | Water intake LS mean difference vs placebo (95% CI) ([3]; 1 mg OD, Day 1): 513.6 (−54.5, 1081.7) mL/day | Body weight (24 h after dose) ([3]; 1 mg OD, Day 7): 71.01 ± 18.10 kg | Body weight (24 h after dose) LS mean difference vs placebo (95% CI) ([3]; 1 mg OD, Day 7): −0.51 (−1.17, 0.14) kg | Urine volume ([3]; 1 mg OD, Day 7): 2421.0 ± 795.6 mL/day | Urine volume LS mean difference vs placebo (95% CI) ([3]; 1 mg OD, Day 7): −174.9 (−670.3, 320.5) mL/day | Water intake ([3]; 1 mg OD, Day 7): 2400.4 ± 583.5 mL/day | Water intake LS mean difference vs placebo (95% CI) ([3]; 1 mg OD, Day 7): −64.4 (−628, 499.2) mL/day | Body weight (24 h after dose) ([3]; 2.5 mg OD, Day 1): 67.43 ± 7.73 kg | Body weight (24 h after dose) LS mean difference vs placebo (95% CI) ([3]; 2.5 mg OD, Day 1): −0.53 (−0.91, −0.15)* kg | Urine volume ([3]; 2.5 mg OD, Day 1): 3511.4 ± 522.9 mL/day | Urine volume LS mean difference vs placebo (95% CI) ([3]; 2.5 mg OD, Day 1): 643.8 (−3.8, 1291.3) mL/day | Water intake ([3]; 2.5 mg OD, Day 1): 2964.0 ± 940.1 mL/day | Water intake LS mean difference vs placebo (95% CI) ([3]; 2.5 mg OD, Day 1): −161.3 (−733.9, 411.4) mL/day | Body weight (24 h after dose) ([3]; 2.5 mg OD, Day 7): 66.70 ± 7.84 kg | Body weight (24 h after dose) LS mean difference vs placebo (95% CI) ([3]; 2.5 mg OD, Day 7): −0.79 (−1.46, −0.12)* kg | Urine volume ([3]; 2.5 mg OD, Day 7): 3048.5 ± 868.2 mL/day | Urine volume LS mean difference vs placebo (95% CI) ([3]; 2.5 mg OD, Day 7): 92.9 (−402.9, 588.6) mL/day | Water intake ([3]; 2.5 mg OD, Day 7): 3049.1 ± 856.6 mL/day | Water intake LS mean difference vs placebo (95% CI) ([3]; 2.5 mg OD, Day 7): 46.5 (−521.6, 614.6) mL/day | Body weight (24 h after dose) ([3]; 5 mg OD, Day 1): 70.96 ± 9.34 kg | Body weight (24 h after dose) LS mean difference vs placebo (95% CI) ([3]; 5 mg OD, Day 1): −0.74 (−1.11, −0.36)* kg | Urine volume ([3]; 5 mg OD, Day 1): 3939.8 ± 1386.0 mL/day | Urine volume LS mean difference vs placebo (95% CI) ([3]; 5 mg OD, Day 1): 888.4 (235, 1541.8)* mL/day | Water intake ([3]; 5 mg OD, Day 1): 3256.8 ± 1581.7 mL/day | Water intake LS mean difference vs placebo (95% CI) ([3]; 5 mg OD, Day 1): 17.3 (−558.5, 593.1) mL/day | Body weight (24 h after dose) ([3]; 5 mg OD, Day 7): 70.24 ± 9.09 kg | Body weight (24 h after dose) LS mean difference vs placebo (95% CI) ([3]; 5 mg OD, Day 7): −0.97 (−1.62, −0.31)* kg | Urine volume ([3]; 5 mg OD, Day 7): 3471.4 ± 1204.5 mL/day | Urine volume LS mean difference vs placebo (95% CI) ([3]; 5 mg OD, Day 7): 300.4 (−199.9, 800.6) mL/day | Water intake ([3]; 5 mg OD, Day 7): 3141.0 ± 1387.3 mL/day | Water intake LS mean difference vs placebo (95% CI) ([3]; 5 mg OD, Day 7): 38.5 (−532.7, 609.8) mL/day | UGE as share of the maximal UGE value estimated using the E max model ([4]; 5 mg OD, after 7 days): approximately 85% | E max (maximum change in UGE), estimate (95% CI) ([4]; values on Day 1 and 7): 119 g/day | IC50 (SGLT2): 2.26 nM | IC50 for SGLT2 lower than IC50 for SGLT1 (selectivity) (SGLT1): 1765 fold | mean UGE (healthy Japanese males): 58.0 g/day | incidence of hypoglycemia ([5]; 0.5 mg, Phase II, 1/60): 1.7% | incidence of AEs related to genital infection ([5]; 2.5 mg, Phase III, 1/79): 1.3% | incidence of hypoglycemia ([5]; 2.5 mg, Phase III, 1/79): 1.3% | incidence of pollakiuria ([5]; 2.5 mg, Phase III, 2/79): 2.5% | incidence of AEs related to renal function ([5]; 2.5 mg, Phase III, 6/79): 7.6% | body weight change ([5]; 2.5 mg, over 24 weeks of treatment): -2.70 kg | incidence of hypoglycemia ([5]; 5 mg, Phase II, 1/54): 1.9% | episodes of volume depletion ([5]; Phase III study): no episodes
